Tests used:
[1] = Displacement of [3H]prazosin from adrenergic-alpha-1 receptor in pig cortical membrane
D(2) dopamine receptor [2] = molecular target: T1, D(2) dopamine receptor (Homo sapiens, UniProt P14416); assay: Displacement of [3H]spiperone from dopamine D2long receptor in CHO cells; type: cell-based
Outline: (§1)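 Competition binding used membranes from stably transfected CHO cells expressing human D2long, D2short, D3 or D4.4 receptor, with [³H]spiperone at 0.1 nM final.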

[3] = Lipophilicity, log D at pH 7.4; conditions: buffer
[4] = Displacement of [3H]8HO-DPAT from serotonin 5-HT1A receptor in pig cortical membrane
D(2) dopamine receptor [5] = molecular target: T1, D(2) dopamine receptor; assay: Displacement of [3H]spiperone from dopamine D2short receptor in CHO cells; type: cell-based
Outline: as §1

[6] = Displacement of [3H]ketanserin from serotonin 5-HT2 receptor in pig cortical membrane
D(4) dopamine receptor = molecular target: T2, D(4) dopamine receptor (Homo sapiens, UniProt P21917); assay: Displacement of [3H]spiperone from dopamine D4.4 receptor in CHO cells; type: cell-based
T2 sequence (P21917 whole entry): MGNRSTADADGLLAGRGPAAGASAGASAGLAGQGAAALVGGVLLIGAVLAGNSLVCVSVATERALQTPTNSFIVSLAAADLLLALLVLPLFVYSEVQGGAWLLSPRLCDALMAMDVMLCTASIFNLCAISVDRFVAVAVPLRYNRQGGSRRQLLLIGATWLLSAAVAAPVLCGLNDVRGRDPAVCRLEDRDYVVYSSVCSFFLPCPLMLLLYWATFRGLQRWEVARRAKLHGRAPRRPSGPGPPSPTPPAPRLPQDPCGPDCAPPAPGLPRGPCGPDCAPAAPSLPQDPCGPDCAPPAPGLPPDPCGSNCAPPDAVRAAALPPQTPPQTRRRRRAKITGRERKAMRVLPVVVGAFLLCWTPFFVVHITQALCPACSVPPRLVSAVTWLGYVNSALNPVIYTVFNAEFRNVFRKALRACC
Outline: as §1

D(1A) dopamine receptor = D(1A) dopamine receptor (Sus scrofa, UniProt P50130); assay: Displacement of [3H]SCH23990 from dopamine D1 receptor in pig striatal membrane; type: cell membranes, Striatum
Chain of D(1A) dopamine receptor (P50130 whole entry): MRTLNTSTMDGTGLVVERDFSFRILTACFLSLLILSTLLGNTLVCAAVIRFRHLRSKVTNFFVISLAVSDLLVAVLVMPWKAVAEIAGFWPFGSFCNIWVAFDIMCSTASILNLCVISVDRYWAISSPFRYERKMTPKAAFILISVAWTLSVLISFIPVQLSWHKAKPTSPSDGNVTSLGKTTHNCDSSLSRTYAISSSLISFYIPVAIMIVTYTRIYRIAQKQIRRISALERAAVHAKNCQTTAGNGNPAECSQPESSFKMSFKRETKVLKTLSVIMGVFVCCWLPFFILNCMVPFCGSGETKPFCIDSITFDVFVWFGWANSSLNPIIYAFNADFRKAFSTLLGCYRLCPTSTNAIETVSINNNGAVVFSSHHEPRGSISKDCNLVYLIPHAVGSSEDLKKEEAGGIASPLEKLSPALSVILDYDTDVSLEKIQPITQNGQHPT

D(3) dopamine receptor = D(3) dopamine receptor (Homo sapiens, UniProt P35462); assay: Displacement of [3H]spiperone from dopamine D3 receptor in CHO cells; type: cell-based
Chain of D(3) dopamine receptor (P35462 whole entry): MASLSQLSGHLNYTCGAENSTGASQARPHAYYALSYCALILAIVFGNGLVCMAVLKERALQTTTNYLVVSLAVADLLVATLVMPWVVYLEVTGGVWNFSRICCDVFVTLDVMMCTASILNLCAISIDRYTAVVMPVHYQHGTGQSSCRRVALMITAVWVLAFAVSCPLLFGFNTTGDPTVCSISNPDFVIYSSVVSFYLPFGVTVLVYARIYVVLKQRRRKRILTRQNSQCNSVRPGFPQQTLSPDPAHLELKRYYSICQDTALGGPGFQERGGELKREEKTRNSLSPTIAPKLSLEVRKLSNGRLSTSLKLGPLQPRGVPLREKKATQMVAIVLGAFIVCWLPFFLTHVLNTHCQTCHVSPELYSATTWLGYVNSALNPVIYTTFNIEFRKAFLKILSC
Outline: as §1

T1 sequence (P14416 whole entry): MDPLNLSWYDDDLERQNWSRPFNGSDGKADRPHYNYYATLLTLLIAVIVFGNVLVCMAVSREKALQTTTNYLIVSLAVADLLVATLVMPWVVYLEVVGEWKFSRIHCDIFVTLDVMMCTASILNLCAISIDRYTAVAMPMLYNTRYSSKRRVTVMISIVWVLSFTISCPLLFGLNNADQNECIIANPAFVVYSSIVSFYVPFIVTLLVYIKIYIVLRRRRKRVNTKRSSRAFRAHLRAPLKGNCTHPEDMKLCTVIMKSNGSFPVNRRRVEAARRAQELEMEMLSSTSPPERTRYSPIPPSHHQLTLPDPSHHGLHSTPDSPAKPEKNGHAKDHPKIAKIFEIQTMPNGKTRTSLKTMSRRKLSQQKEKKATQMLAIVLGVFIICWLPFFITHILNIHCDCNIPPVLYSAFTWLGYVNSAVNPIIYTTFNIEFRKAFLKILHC

## C=CCN1CCC[C@H]1CNC(=O)c1cc(Br)cc(OC)c1OC
[1]
  Ki: 1600 nM
D(2) dopamine receptor [2]
  Ki: 0.85 nM
[3]
  logD: 2.83
[4]
  Ki: 140 nM
D(2) dopamine receptor [5]
  Ki: 0.88 nM
[6]
  Ki: 1100 nM
D(4) dopamine receptor
  Ki: 210 nM
D(1A) dopamine receptor
  Ki: 13000 nM
D(3) dopamine receptor
  Ki: 0.6 nM

## C=CCN1CCC[C@H]1CNC(=O)c1cc(I)cc(OC)c1OC
[1]
  Ki: 1100 nM
D(2) dopamine receptor [2]
  Ki: 0.68 nM
[3]
  logD: 2.91
[4]
  Ki: 150 nM
D(2) dopamine receptor [5]
  Ki: 0.74 nM
[6]
  Ki: 490 nM
D(4) dopamine receptor
  Ki: 250 nM
D(1A) dopamine receptor
  Ki: 18000 nM
D(3) dopamine receptor
  Ki: 0.46 nM

## C=CCN1CCC[C@H]1CNC(=O)c1cc(I)ccc1OC
[1]
  Ki: 2000 nM
D(2) dopamine receptor [2]
  Ki: 14 nM
[3]
  logD: 2.81
[4]
  Ki: 170 nM
D(2) dopamine receptor [5]
  Ki: 15 nM
[6]
  Ki: 2400 nM
D(4) dopamine receptor
  Ki: 630 nM
D(1A) dopamine receptor
  Ki: 13000 nM
D(3) dopamine receptor
  Ki: 11 nM

## C=CCN1CCC[C@H]1CNC(=O)c1cc(Br)ccc1OC
[1]
  Ki: 2000 nM
D(2) dopamine receptor [2]
  Ki: 23 nM
[3]
  logD: 2.71
[4]
  Ki: 230 nM
D(2) dopamine receptor [5]
  Ki: 27 nM
[6]
  Ki: 2100 nM
D(4) dopamine receptor
  Ki: 1700 nM
D(1A) dopamine receptor
  Ki: 17000 nM
D(3) dopamine receptor
  Ki: 22 nM

## C=CCN1CCC[C@H]1CNC(=O)c1cc(CCCF)ccc1OC
[1]
  Ki: 1900 nM
D(2) dopamine receptor [2]
  Ki: 30 nM
[3]
  logD: 2.63
[4]
  Ki: 2300 nM
D(2) dopamine receptor [5]
  Ki: 30 nM
[6]
  Ki: 4500 nM
D(4) dopamine receptor
  Ki: 3000 nM
D(1A) dopamine receptor
  Ki: 30000 nM
D(3) dopamine receptor
  Ki: 33 nM

## C=CCN1CCC[C@H]1CNC(=O)c1cc(CCCF)cc(OC)c1OC [FALLYPRIDE]
[1]
  Ki: 970 nM
D(2) dopamine receptor [2]
  Ki: 2.2 nM
[3]
  logD: 2.66
[4]
  Ki: 1100 nM
D(2) dopamine receptor [5]
  Ki: 2.1 nM
[6]
  Ki: 3700 nM
D(4) dopamine receptor
  Ki: 1300 nM
D(1A) dopamine receptor
  Ki: 18000 nM

## CCN1CCC[C@H]1CNC(=O)c1c(OC)ccc(I)c1O [IOLOPRIDE]
[1]
  Ki: 1900 nM
D(2) dopamine receptor [2]
  Ki: 4.2 nM
[3]
  logD: 3.13
[4]
  Ki: 1100 nM
D(2) dopamine receptor [5]
  Ki: 4.2 nM
[6]
  Ki: 2000 nM
D(4) dopamine receptor
  Ki: 570 nM
D(1A) dopamine receptor
  Ki: 12000 nM
D(3) dopamine receptor
  Ki: 4.2 nM

## CCN1CCC[C@H]1CNC(=O)c1c(O)c(Cl)cc(Cl)c1OC [RACLOPRIDE]
[1]
  Ki: 3000 nM
[4]
  Ki: 4400 nM
[6]
  Ki: 3500 nM
D(4) dopamine receptor
  Ki: 3100 nM
D(1A) dopamine receptor
  Ki: 37000 nM
D(3) dopamine receptor
  Ki: 15 nM

From ChEMBL document CHEMBL1139804, “In vitro affinities of various halogenated benzamide derivatives as potential radioligands for non-invasive quantification of D(2)-like dopamine receptors” (Bioorg Med Chem, 2007)
